In brackets after ≈: the same amount, converted by molar mass.
How the values were obtained:
[1] = tested on: Staphylococcus aureus; test: Antibacterial activity against Staphylococcus aureus ATCC 29213 assessed as complete reduction in bacterial cell growth by CLSI protocol based broth liquid microdilution method; assay type: functional
In short: (§1)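 Broth liquid microdilution per CLSI guidelines; isolates identified on an automated MicroScan system before testing. MIC taken as lowest concentration giving total inhibition of bacterial growth, reported in μg/mL. S. aureus ATCC29213 run as the control strain.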

[2] = tested on: Staphylococcus aureus; test: Antibacterial activity against methicillin-resistant Staphylococcus aureus assessed as complete reduction in bacterial cell growth by CLSI protocol based broth liquid microdilution method; assay type: functional; in short: as §1
[3] = tested on: Staphylococcus aureus; test: Antibacterial activity against methicillin-sensitive Staphylococcus aureus assessed as complete reduction in bacterial cell growth by CLSI protocol based broth liquid microdilution method; assay type: functional; in short: as §1
[4] = tested on: Enterococcus faecalis; test: Antibacterial activity against linezolid-resistant Enterococcus faecalis assessed as complete reduction in bacterial cell growth by CLSI protocol based broth liquid microdilution method; assay type: functional; in short: as §1
[5] = tested on: Enterococcus faecium; test: Antibacterial activity against vancomycin-resistant Enterococcus faecium assessed as complete reduction in bacterial cell growth by CLSI protocol based broth liquid microdilution method; assay type: functional; in short: as §1
[6] = tested on: Staphylococcus aureus; test: Antibacterial activity against clinical isolates of methicillin-resistant Staphylococcus aureus assessed as complete reduction in bacterial cell growth by CLSI protocol based broth liquid microdilution method; assay type: functional; in short: as §1
[7] = tested on: Staphylococcus aureus; test: Antibacterial activity against clinical isolates of methicillin-sensitive Staphylococcus aureus assessed as reduction in bacterial cell growth by CLSI protocol based broth microdilution method; assay type: functional; in short: as §1
[8] = tested on: Enterococcus faecalis; test: Antibacterial activity against clinical isolates of linezolid-resistant Enterococcus faecalis assessed as complete reduction in bacterial cell growth by CLSI protocol based broth liquid microdilution method; assay type: functional; in short: as §1
[9] = tested on: Enterococcus faecium; test: Antibacterial activity against clinical isolates of vancomycin-resistant Enterococcus faecium assessed as complete reduction in bacterial cell growth by CLSI protocol based broth liquid microdilution method; assay type: functional; in short: as §1
[10] = Stability in simulated gastric acid assessed as compound remaining at pH 1.2 incubated for 0.5 hrs; assay type: ADME; settings: read-out: Stability
[11] = Stability in simulated gastric acid assessed as compound remaining at pH 1.2 incubated for 1 hr; assay type: ADME; settings: read-out: Stability
[12] = Stability in simulated gastric acid assessed as compound remaining at pH 1.2 incubated for 1.5 hrs; assay type: ADME; settings: read-out: Stability
[13] = Stability in simulated gastric acid assessed as compound remaining at pH 1.2 incubated for 2 hrs; assay type: ADME; settings: read-out: Stability
[14] = Solubility of compound in water by UV spectrophotometric analysis; assay type: physicochemical
[15] = tested on: HepG2; test: Cytotoxicity against human HepG2 cells assessed as reduction in cell viability incubated for 48 hrs by MTT assay; assay type: cell-based; settings: HepG2, 48 h
In short: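 HepG2 cells were grown in RPMI1640 with 10% FBS and plated at about 4×10^4 cells/well in MEM. After 24 h at 37 °C in 5% CO2, compounds were added at the indicated final concentrations for 48 h. MTT was added (0.5 mg/mL final) for 4 h at 37 °C and the formazan dissolved in DMSO. Absorbance was read at 492 nm (630 nm reference). Each compound was tested three times; IC50 given as mean ± SD.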

[16] = Stability in human liver microsomes assessed as half life at 1.5 uM preincubated for 5 mins with NADPH and measured after 45 mins by LC/MS analysis; assay type: ADME, Microsome
In short: (§2)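 Compound solution at 1.5 µM with 0.75 mg/mL microsomes (before NADPH addition) was preincubated 5 min at 37 °C. Reactions were started with NADPH (6 mM stock). Samples were quenched with acetonitrile containing internal standard at 0, 5, 15, 30 and 45 min, then centrifuged, and the supernatant was diluted with water for LC/MS. Runs were in duplicate. T1/2 = ln2/k from the log-linear slope, and CLint was derived from T1/2.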

[17] = Stability in human liver microsomes assessed as intrinsic clearance at 1.5 uM preincubated for 5 mins with NADPH and measured after 45 mins by LC/MS analysis; assay type: ADME, Microsome; settings: read-out: CLH; in short: as §2
[18] = Stability in human liver microsomes assessed as compound remaining at 1.5 uM preincubated for 5 mins with NADPH and measured after 45 mins by LC/MS analysis; assay type: ADME, Microsome; in short: as §2
[19] = target: T1, MAO-A (Homo sapiens, UniProt P21397); test: Inhibition of recombinant human MAO-A (active motif 31502) at 30 uM using luciferin as substrate incubated for 15 mins followed by substrate addition and measured after 60 mins by luminescence based method relative to control; settings: probe luciferin
T1 sequence (P21397 whole entry): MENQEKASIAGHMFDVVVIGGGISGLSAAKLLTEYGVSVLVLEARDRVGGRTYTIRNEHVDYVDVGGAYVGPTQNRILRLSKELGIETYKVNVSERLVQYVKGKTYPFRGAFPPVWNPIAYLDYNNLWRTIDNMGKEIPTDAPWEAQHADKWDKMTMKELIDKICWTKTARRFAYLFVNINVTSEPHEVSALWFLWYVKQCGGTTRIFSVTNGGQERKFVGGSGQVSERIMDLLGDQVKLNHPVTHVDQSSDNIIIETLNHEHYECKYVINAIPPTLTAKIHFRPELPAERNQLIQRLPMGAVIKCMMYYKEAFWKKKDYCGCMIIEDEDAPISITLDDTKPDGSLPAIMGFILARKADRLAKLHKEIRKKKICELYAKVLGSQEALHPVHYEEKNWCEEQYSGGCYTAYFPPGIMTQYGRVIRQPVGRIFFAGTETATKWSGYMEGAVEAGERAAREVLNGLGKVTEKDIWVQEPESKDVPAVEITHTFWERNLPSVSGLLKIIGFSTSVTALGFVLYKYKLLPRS
In short: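 Recombinant human MAO-A was measured with the MAO-Glo kit, modified. Compounds were in DMSO (1% DMSO final) and preincubated with enzyme 15 min at room temperature. Luciferin-derivative substrate was then added and the reaction run 60 min at room temperature. Luciferase detection reagent was added for 20 min and luminescence read. Buffer without enzyme served as the 100% inhibition control; DMSO alone as the no-inhibition control. Percent inhibition = (Max − signal)/(Max − Min)×100.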

[20] = tested on: Staphylococcus aureus; test: Potency index, ratio of rade-zolid MIC to compound MIC for antibacterial activity against Staphylococcus aureus ATCC 29213 by CLSI protocol based broth liquid microdilution method; assay type: functional
[21] = tested on: Staphylococcus aureus; test: Potency index, ratio of rade-zolid MIC to compound MIC for antibacterial activity against methicillin-sensitive Staphylococcus aureus by CLSI protocol based broth liquid microdilution method; assay type: functional
[22] = tested on: Enterococcus faecalis; test: Potency index, ratio of rade-zolid MIC to compound MIC for antibacterial activity against linezolid-resistant Enterococcus faecalis by CLSI protocol based broth liquid microdilution method; assay type: functional
[23] = tested on: Enterococcus faecium; test: Potency index, ratio of rade-zolid MIC to compound MIC for antibacterial activity against vancomycin-resistant Enterococcus faecium by CLSI protocol based broth liquid microdilution method; assay type: functional

Structure (SMILES) | MIC [1] [µg/mL] | MIC [2] [µg/mL] | MIC [3] [µg/mL] | MIC [4] [µg/mL] | MIC [5] [µg/mL] | MIC [6] [µg/mL] | MIC [7] [µg/mL] | MIC [8] [µg/mL] | MIC [9] [µg/mL] | remaining at 0.5 h [10] [%] | remaining at 1 h [11] [%] | remaining at 1.5 h [12] [%] | remaining at 2 h [13] [%] | solubility [14] [µg/mL] | IC50 [15] [µM] | CLint scaled at 1.5 µM [17] [mL/min/kg] | inhibition at 1 h, 30 µM [19] [%] | Ratio [20] | Ratio [21] | Ratio [22] | also measured
CC(=O)NC[C@H]1CN(c2ccc(-c3ccc(/C=N/N4CCN(C)CC4)nc3)c(F)c2)C(=O)O1 | 0.125 (≈ 0.275 µM) | 0.125 (≈ 0.275 µM) | 0.125 (≈ 0.275 µM) | 0.25 (≈ 0.55 µM) | 0.25 (≈ 0.55 µM) | 2 (≈ 4.4 µM) | 2 (≈ 4.4 µM) | 0.25 to 0.5 (≈ 0.55 to 1.1 µM) | 0.25 to 0.5 (≈ 0.55 to 1.1 µM) | 98.3 | 96.8 | 96.2 | 95.8 | 63 (≈ 139 µM) | > 25 | 17.2 | 79 | 2 - 4 | 2 - 4 | 2 - 4 | half-life at 1.5 µM ([16]; liver microsomes): 1.68 h; remaining at 0.75 h, 1.5 µM ([18]; liver microsomes, read-out: Stability): 74.9%; Ratio [23]: 2 - 4
CC(=O)NC[C@H]1CN(c2ccc(-c3ccc(/C=N/N4CC[S+]([O-])CC4)c(O)c3)c(F)c2)C(=O)O1 | 0.25 (≈ 0.512 µM) | 0.125 (≈ 0.256 µM) | 0.25 (≈ 0.512 µM) | 0.25 (≈ 0.512 µM) | 0.25 (≈ 0.512 µM) | 0.5 to 1 (≈ 1.02 to 2.05 µM) | 0.5 (≈ 1.02 µM) | 0.5 (≈ 1.02 µM) | 0.5 (≈ 1.02 µM) |  |  |  |  |  |  |  | 88 |  |  |  | 
CC(=O)NC[C@H]1CN(c2ccc(-c3ccc(/C=N/N4CCSCC4)nc3)c(F)c2)C(=O)O1 | 0.125 (≈ 0.273 µM) | 0.125 (≈ 0.273 µM) | 0.25 (≈ 0.546 µM) | 0.25 (≈ 0.546 µM) | 0.25 (≈ 0.546 µM) |  | 0.25 to 0.5 (≈ 0.546 to 1.09 µM) | 0.5 (≈ 1.09 µM) | 1 (≈ 2.19 µM) | 99.4 | 99 | 98.6 | 98 | 57 (≈ 125 µM) | > 25 | 90.3 | 75 | 2 - 4 | 2 - 4 | 2 - 4 | t1/2 ([16]; microsomes, 0.75 h, 1.5 µM): 0.3207 h; Stability ([18]; microsomes, 0.75 h, 1.5 µM): 0.62%; Ratio [23]: 2 - 4
COC(=O)N1CCN(/N=C/c2ccc(-c3ccc(N4C[C@H](CNC(C)=O)OC4=O)cc3F)cc2O)CC1 | 0.5 (≈ 0.974 µM) | 0.5 (≈ 0.974 µM) | 0.5 (≈ 0.974 µM) | 0.5 (≈ 0.974 µM) | 0.5 (≈ 0.974 µM) | 2 (≈ 3.89 µM) | 2 (≈ 3.89 µM) | 2 (≈ 3.89 µM) | 2 (≈ 3.89 µM) |  |  |  |  |  |  |  |  |  |  |  | 

Reference: ChEMBL document CHEMBL4312003, “Optimization of biaryloxazolidinone as promising antibacterial agents against antibiotic-susceptible and antibiotic-resistant gram-positive bacteria” (Eur J Med Chem, 2020)
